{
  "source": "paper PMC5318329",
  "about": "(Drugs in R&D, 2016)",
  "key": {"[1]": {"type": "in vivo, human", "method_in_brief": "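Non-head-injury trauma patients randomised within 24–26 h of injury; daily IV infusion over 4 h or 24 h for 3 days. Plasma sampled pre-dose and serially after the first and third doses. Protein precipitation, then HPLC–MS/MS (LLOQ 0.1 ng/mL, ULOQ 100 ng/mL); NQ set missing, outliers excluded. NONMEM mixed-effects three-compartment model with first-order elimination; BMI power covariate centred at 27.4 kg/m2.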"}, "[2]": {"type": "in vivo, human", "details": "intravenous infusion up to 10 mg, 3 consecutive days"}, "C-reactive protein (CRP)": {"test_system": "C-reactive protein (CRP)", "details": "later time points (e.g. 72 h post dose), all dilmapimod dose levels; cited from earlier work"}, "IL-6": {"test_system": "IL-6", "details": "cited from earlier work"}, "[3]": {"details": "final three-compartment population PK model, IV infusion"}, "[4]": {"details": "power model, covariate centred to population mean 27.4 kg/m^2"}},
  "data": [
    {"smiles": "Cc1cc(F)ccc1-c1nc(NC(CO)CO)nc2c1ccc(=O)n2-c1c(F)cccc1F", "note": "[Dilmapimod]", "values": [
      {"measurement": "Dose proportionality of plasma concentration", "setting": "[1]; IV infusion 3, 7.5 mg over 4 h, 7.5, 10 mg over 24 h", "value": "increased approximately proportionally to the increase in dose"},
      {"measurement": "Terminal half-life", "setting": "[1]; calculated based on typical value of CL, Vc, V2, V3, Q1 and Q2", "value": 16, "unit": "h"},
      {"measurement": "Q1 (inter-compartmental clearance), typical value", "setting": "[1]; [3]", "value": 28.2, "unit": "L/h"},
      {"measurement": "Q2 (inter-compartmental clearance), typical value", "setting": "[1]; [3]", "value": 5.7, "unit": "L/h"},
      {"measurement": "V2 (volume of distribution of peripheral compartment), typical value", "setting": "[1]; [3]", "value": 35.9, "unit": "L"},
      {"measurement": "V3 (volume of distribution of peripheral compartment), typical value", "setting": "[1]; [3]", "value": 115.6, "unit": "L"},
      {"measurement": "Vc (volume of distribution of the central compartment), typical value", "setting": "[1]; [3]", "value": 8.1, "unit": "L"},
      {"measurement": "Clearance lower than in typical patient", "setting": "[1]; patients with BMI of 23 kg/m^2 (mean - SD) vs typical patient (27.4 kg/m^2)", "value": "about 21%"},
      {"measurement": "Clearance higher than in typical patient", "setting": "[1]; patients with BMI of 32 kg/m^2 (mean + SD) vs typical patient (27.4 kg/m^2)", "value": "~23", "unit": "%"},
      {"measurement": "BMI covariate on CL (power model exponent)", "setting": "[1]; [4]", "value": 1.36},
      {"measurement": "BMI covariate on Q2 (power model exponent)", "setting": "[1]; [4]", "value": 2.42},
      {"measurement": "Vss (steady-state volume of distribution) = Vc + V2 + V3", "setting": "[1]; sum of Vc, V2 and V3 of the final population PK model", "value": 160, "unit": "L"},
      {"measurement": "Tolerability", "setting": "[2]", "value": "generally well tolerated"},
      {"measurement": "CRP levels relative to placebo (exploratory analyses)", "setting": "C-reactive protein (CRP)", "value": "trend of lower levels of CRP"},
      {"measurement": "IL-6 levels relative to placebo (exploratory analyses)", "setting": "IL-6; 24 h post dose, all dilmapimod dose levels", "value": "trend of lower levels of IL-6"},
      {"measurement": "Ratios of IL-6 relative to placebo", "setting": "IL-6; continuous infusion of 10 mg/24 h, up to 72 h post dose", "value": "below 1"},
      {"measurement": "Overall effect of dilmapimod on IL-6 levels in PK/PD modelling", "setting": "IL-6; similar PK/PD modelling approach on IL-6 data", "value": "not revealed"}
    ]}
  ]
}
